The values below come from ChEMBL document CHEMBL1155544, “Syntheses and structure-activity relationship (SAR) studies of 2,5-diazabicyclo[2.2.1]heptanes as novel alpha7 neuronal nicotinic receptor (NNR) ligands” (Bioorg Med Chem Lett, 2010).

The series can be described thus: Metabolic stability in human liver microsome assessed as compound remaining after 30 mins. The class given is ADME. Particulars: liver microsomes, read-out: Stability. The method, boiled down: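 Human liver microsomes, 30 min incubation; read-out is percent of parent compound remaining.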
(In general: Liver microsomes are vesicles of endoplasmic reticulum, rich in cytochrome P450 enzymes.)

Take `CN1C[C@@H]2C[C@H]1CN2c1ccc(-c2ccc3[nH]ccc3c2)nn1`: the remaining at 0.5 h came to 97%.
